ChEMBL document CHEMBL5055631, “Antitumor properties of novel sesquiterpene lactone analogs as NFκB inhibitors that bind to the IKKβ ubiquitin-like domain (ULD)” (Eur J Med Chem, 2021)

Columns and labels:
Type in all cases: functional
[1] = test system: HCC 2998; test: Anticancer activity against human HCC 2998 cells assessed as cell growth inhibition incubated for 48 hrs by SRB method
Summary of the method: (§1)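 NCI-60 panel (DTP). Cells in RPMI 1640 with 5% FBS, 2 mM L-glutamine, seeded at 5,000–40,000 per well by doubling time and preincubated 24 h at 37 °C, 5% CO2. Time-zero plates TCA-fixed. DMSO stocks diluted in medium with gentamicin, tested at 100 μM, 10 μM, 1 μM, 0.1 μM and 10 nM for 48 h. Cells fixed with cold TCA, stained with SRB, absorbance read at 515 nm.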

[2] = test system: HOP-62; test: Anticancer activity against human HOP-62 cells assessed as cell growth inhibition incubated for 48 hrs by SRB method; summary of the method: as §1
[3] = test system: T47D; test: Anticancer activity against human T47D cells assessed as cell growth inhibition incubated for 48 hrs by SRB method; summary of the method: as §1
[4] = test system: SNB-19; test: Anticancer activity against human SNB-19 cells assessed as cell growth inhibition incubated for 48 hrs by SRB method; summary of the method: as §1
[5] = test system: EKVX; test: Anticancer activity against human EKVX cells assessed as cell growth inhibition incubated for 48 hrs by SRB method; summary of the method: as §1
[6] = test system: U-251; test: Anticancer activity against human U-251 cells assessed as cell growth inhibition incubated for 48 hrs by SRB method
Summary of the method: (§2)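 NCI-60 panel, SRB assay. Cells grown in RPMI 1640 with 5% FBS and 2 mM L-glutamine, seeded at 5,000–40,000 cells/well depending on doubling time, and preincubated 24 h at 37 °C with 5% CO2. Time-zero plates were TCA-fixed. Compounds came from DMSO stocks and were tested at 100 μM, 10 μM, 1 μM, 0.1 μM and 10 nM for 48 h. Cells were fixed with cold TCA and stained with 0.4% SRB, and the dye was solubilized in 10 mM Tris base with A515 read.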

[7] = test system: NCI/ADR-RES; test: Anticancer activity against human NCI/ADR-RES cells assessed as cell growth inhibition incubated for 48 hrs by SRB method; summary of the method: as §1
[8] = test system: OVCAR-8; test: Anticancer activity against human OVCAR-8 cells assessed as cell growth inhibition incubated for 48 hrs by SRB method; summary of the method: as §1
[9] = test system: Malme-3M; test: Anticancer activity against human MALME-3M cells assessed as cell growth inhibition incubated for 48 hrs by SRB method
[10] = test system: DU-145; test: Anticancer activity against human DU-145 cells assessed as cell growth inhibition incubated for 48 hrs by SRB method; summary of the method: as §1
[11] = test system: SW-620; test: Anticancer activity against human SW-620 cells assessed as cell growth inhibition incubated for 48 hrs by SRB method
[12] = test system: NCI-H23; test: Anticancer activity against human NCI-H23 cells assessed as cell growth inhibition incubated for 48 hrs by SRB method; summary of the method: as §1
[13] = test system: IGROV-1; test: Anticancer activity against human IGROV-1 cells assessed as cell growth inhibition incubated for 48 hrs by SRB method; summary of the method: as §1
[14] = test system: OVCAR-4; test: Anticancer activity against human OVCAR-4 cells assessed as cell growth inhibition incubated for 48 hrs by SRB method
[15] = test system: CAKI-1; test: Anticancer activity against human CAKI-1 cells assessed as cell growth inhibition incubated for 48 hrs by SRB method; summary of the method: as §1
[16] = test system: LOX IMVI; test: Anticancer activity against human LOX IMVI cells assessed as cell growth inhibition incubated for 48 hrs by SRB method
[17] = test system: SR; test: Anticancer activity against human SR cells assessed as cell growth inhibition incubated for 48 hrs by SRB method; summary of the method: as §1
[18] = test system: PC-3; test: Anticancer activity against human PC-3 cells assessed as cell growth inhibition incubated for 48 hrs by SRB method; summary of the method: as §1
[19] = test system: NCI-H522; test: Anticancer activity against human NCI-H522 cells assessed as cell growth inhibition incubated for 48 hrs by SRB method
[20] = test system: OVCAR-5; test: Anticancer activity against human OVCAR-5 cells assessed as cell growth inhibition incubated for 48 hrs by SRB method
[21] = test system: MOLT-4; test: Anticancer activity against human MOLT-4 assessed as cell growth inhibition incubated for 48 hrs by SRB method
[22] = test system: UO-31; test: Anticancer activity against human UO-31 cells assessed as cell growth inhibition incubated for 48 hrs by SRB method
Summary of the method: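 NCI-60 panel, SRB assay. Time-zero plates were TCA-fixed. Compounds came from DMSO stocks and were tested at 100 μM, 10 μM, 1 μM, 0.1 μM and 10 nM for 48 h. Cells were fixed with cold TCA and stained with 0.4% SRB, and the dye was solubilized in 10 mM Tris base with A515 read.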

[23] = test system: A498; test: Anticancer activity against human A498 cells assessed as cell growth inhibition incubated for 48 hrs by SRB method; summary of the method: as §1
[24] = test system: UACC-257; test: Anticancer activity against human UACC-257 assessed as cell growth inhibition incubated for 48 hrs by SRB method; summary of the method: as §2
[25] = test system: COLO 205; test: Anticancer activity against human COLO 205 cells assessed as cell growth inhibition incubated for 48 hrs by SRB method
[26] = test system: ACHN; test: Anticancer activity against human ACHN cells assessed as cell growth inhibition incubated for 48 hrs by SRB method; summary of the method: as §1
[27] = test system: M14; test: Anticancer activity against human M14 cells assessed as cell growth inhibition incubated for 48 hrs by SRB method; summary of the method: as §1
[28] = test system: SF-295; test: Anticancer activity against human SF-295 cells assessed as cell growth inhibition incubated for 48 hrs by SRB method; summary of the method: as §1
[29] = test system: RPMI-8226; test: Anticancer activity against human RPMI-8226 cells assessed as cell growth inhibition incubated for 48 hrs by SRB method
[30] = test system: BT-549; test: Anticancer activity against human BT-549 cells assessed as cell growth inhibition incubated for 48 hrs by SRB method; summary of the method: as §1
[31] = Anticancer activity against human HS 578T cells assessed as cell growth inhibition incubated for 48 hrs by SRB method
[32] = test system: MDA-MB-231; test: Anticancer activity against human MDA-MB-231 cells assessed as cell growth inhibition incubated for 48 hrs by SRB method; summary of the method: as §1
[33] = test system: HCT-116; test: Anticancer activity against human HCT-116 cells assessed as cell growth inhibition incubated for 48 hrs by SRB method; summary of the method: as §1
[34] = test system: K562; test: Anticancer activity against human K562 cells assessed as cell growth inhibition incubated for 48 hrs by SRB method
[35] = test system: MCF7; test: Anticancer activity against human MCF7 cells assessed as cell growth inhibition incubated for 48 hrs by SRB method; summary of the method: as §1
[36] = test system: HCT-15; test: Anticancer activity against human HCT-15 cells assessed as cell growth inhibition incubated for 48 hrs by SRB method; summary of the method: as §1
[37] = test system: HT-29; test: Anticancer activity against human HT29 cells assessed as cell growth inhibition incubated for 48 hrs by SRB method; summary of the method: as §1
[38] = test system: NCI-H460; test: Anticancer activity against human NCI-H460 cells assessed as cell growth inhibition incubated for 48 hrs by SRB method; summary of the method: as §1
[39] = test system: SF-539; test: Anticancer activity against human SF-539 cells assessed as cell growth inhibition incubated for 48 hrs by SRB method
[40] = test system: A549; test: Anticancer activity against human A549 cells assessed as cell growth inhibition incubated for 48 hrs by SRB method; summary of the method: as §1
[41] = test system: RXF 393; test: Anticancer activity against human RXF 393 cells assessed as cell growth inhibition incubated for 48 hrs by SRB method; summary of the method: as §1

`C=C1C(=O)O[C@H]2[C@H]1CC/C(COC(=O)NCc1cc(OC)cc(OC)c1)=C\CC[C@@]1(C)O[C@@H]21` gave a GI50 [1] of 1.94 µM, a GI50 [2] of 3.06 µM and a GI50 [3] of 4.12 µM. For the same compound, the GI50 [4] was 5.32 µM, the GI50 [5] was 2.06 µM and the GI50 [6] was 3.16 µM. For the same compound, the GI50 [7] was 1.82 µM, the GI50 [8] was 1.7 µM and the GI50 [9] was 1.86 µM. It also gave a GI50 [10] of 1.51 µM, a GI50 [11] of 1.12 µM and a GI50 [12] of 1.84 µM. For the same compound, the GI50 [13] was 1.54 µM, the GI50 [14] was 2.12 µM and the GI50 [15] was 2.11 µM. It also gave a GI50 [16] of 0.54 µM, a GI50 [17] of 0.32 µM and a GI50 [18] of 1.66 µM. It also gave a GI50 [19] of 0.34 µM, a GI50 [20] of 1.01 µM and a GI50 [21] of 2 µM. For the same compound, the GI50 [22] was 0.68 µM, the GI50 [23] was 2.98 µM and the GI50 [24] was 0.27 µM. For the same compound, the GI50 [25] was 1.35 µM, the GI50 [26] was 1.7 µM and the GI50 [27] was 1.64 µM. It also gave a GI50 [28] of 7.78 µM, a GI50 [29] of 1.8 µM and a GI50 [30] of 1.61 µM. For the same compound, the GI50 [31] was 0.58 µM, the GI50 [32] was 0.72 µM and the GI50 [33] was 0.77 µM. The GI50 [34] was 1.57 µM, the GI50 [35] was 2.72 µM and the GI50 [36] was 0.77 µM. It also gave a GI50 [37] of 1.2 µM, a GI50 [38] of 3.01 µM and a GI50 [39] of 1.54 µM. For the same compound, the GI50 [40] was 2.58 µM and the GI50 [41] was 1.29 µM.

With `C=C1C(=O)O[C@H]2[C@H]1CC/C(COC(=O)NCc1ccccc1OC)=C\CC[C@@]1(C)O[C@@H]21` the GI50 [1] was 1.82 µM, the GI50 [2] was 3.69 µM and the GI50 [3] was 3.4 µM. It also gave a GI50 [4] of 1.57 µM, a GI50 [5] of 1.98 µM and a GI50 [6] of 2.2 µM. It also gave a GI50 [7] of 2.29 µM, a GI50 [8] of 1.78 µM and a GI50 [9] of 1.89 µM. The GI50 [10] was 1.68 µM, the GI50 [11] was 0.76 µM and the GI50 [12] was 1.74 µM. The GI50 [13] was 1.48 µM, the GI50 [14] was 1.57 µM and the GI50 [15] was 3.23 µM. For the same compound, the GI50 [16] was 1.43 µM, the GI50 [17] was 0.67 µM and the GI50 [18] was 1.79 µM. The GI50 [19] was 0.35 µM, the GI50 [20] was 0.87 µM and the GI50 [21] was 2.53 µM. It also gave a GI50 [22] of 1.04 µM, a GI50 [23] of 2.26 µM and a GI50 [24] of 1.35 µM. The GI50 [25] was 1.75 µM, the GI50 [26] was 1.16 µM and the GI50 [27] was 1.1 µM. It also gave a GI50 [28] of 5.02 µM, a GI50 [29] of 1.77 µM and a GI50 [30] of 1.47 µM. For the same compound, the GI50 [31] was 0.49 µM, the GI50 [32] was 0.69 µM and the GI50 [33] was 0.54 µM. For the same compound, the GI50 [34] was 0.82 µM, the GI50 [35] was 3.13 µM and the GI50 [36] was 1.04 µM. The GI50 [37] was 1.22 µM, the GI50 [38] was 3.73 µM and the GI50 [39] was 1.53 µM. For the same compound, the GI50 [40] was 3.07 µM and the GI50 [41] was 1.27 µM.
